STAT1 inh: STAT1 signaling inhibitors, primary screen, cell-based, HTS, luciferase reporter; actives 0.35% (n = 200,000); AID 920, 2007; inhibition, % at 5.5 µM; NIH 3T3 STAT1-luciferase reporter, IFN-gamma, luminescence;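 active means inhibition above a set limit, the mean inhibition across all tested compounds plus 3 SD, cut at about 34% in these data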;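 further: 0% = IFN-gamma with DMSO and 100% = IFN-gamma with 300 µM nifuroxazide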
STAT3 act: IL-6 driven STAT3 reporter potentiators, primary screen, U3A cells, luciferase, luminescence, MLSCN library | IL-6 STAT3-luciferase reporter; 100% = signal with IL-6 EC80 alone | activation (% of control), % at 5.6 µM | actives 0.91% (n = 190,000);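 active means activation above the screen-wide mean of compound activation plus 3 SD, cut at about 130% in these data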;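 further: 0% = background luminescence of wells with medium and substrate only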
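Test system: human U3A cells carrying STAT3-luciferase construct; control set: IL-6-only wells as 100% reference; timing: compound pre-incubation 1 h before IL-6, then 6 h stimulation at 37 °C; also added: IL-6 stimulus at 33 ng/mL final; evaluation: % activation versus median of IL-6-stimulated wells; detection: reporter luminescence signal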
STAT3 blocker: IL-6 driven STAT3 reporter inhibitors, primary screen, U3A cells, luciferase, luminescence, MLSCN library. IL-6 STAT3-luciferase reporter; host cell line lacks STAT1. inhibition, % at 5.5 µM. actives 0.89% (n = 190,000). AID 862, 2007;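 active means inhibition above the mean inhibition across all screened compounds plus 3 SD, cut at about 44% in these data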;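 further: 0% = DMSO only wells and 100% = 100 µM nifuroxazide control wells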
APP 5'UTR act: activators of APP 5'UTR luciferase reporter, primary screen, SH-SY5Y cells; activation, % at 2 µM; SH-SY5Y APP 5'UTR luciferase reporter, luminescence; zero percent = DMSO vehicle wells; actives 1% (n = 190,000);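 active means activation above a set limit, based on mean plus 3 SD of controls, cut at about 140% in these data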
STAT1 activator: STAT1 signaling activators, primary screen, cell-based, HTS, luciferase reporter; activation (% of control), % at 5.5 µM; AID 932, 2007; actives 2.6% (n = 200,000); NIH 3T3 STAT1-luciferase reporter, IFN-gamma, luminescence; 100% = IFN-gamma alone, no compound;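 active means activation above the screen-wide mean activation plus 3 SD, cut at about 130% in these data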;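 further: raw ratio to IFN-gamma control signal so 100% means no change and 0% no light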
NF-kB expr up: activators of NF-kB expression in neurons, primary screen, cell-based, HTS. human neuronal cells, NF-kB reporter expression; active compounds read high. fold change at 12.5 µM. actives 1.6% (n = 190,000); in the data active means fold change above about 3.3
An asterisk follows results filed as active. Hits are enriched below; roughly 5.1% of the tested compounds scored in any of these assays.

Screening O=C(c1ccccc1)c1nn(-c2ccc(Cl)cc2)c(=O)cc1C(F)(F)F returned STAT1 inh -16, STAT3 act 134*, STAT3 blocker -42, APP 5'UTR act 6, STAT1 activator 114 and NF-kB expr up 2.1.
Screening N#Cc1c(N)nc2c(c1-c1ccc(F)cc1)c(=O)nc1sccn12 returned STAT1 inh 10, STAT3 act 99, STAT3 blocker 6, APP 5'UTR act 33, STAT1 activator 92 and NF-kB expr up 1.1.
O=c1c(Cl)c(N2CCN(c3ccc(F)cc3)CC2)cnn1-c1nc2ccccc2s1 was read as STAT1 inh -45, STAT3 act 103, STAT3 blocker 0, APP 5'UTR act 91, STAT1 activator 140* and NF-kB expr up 1.5.
For CCCCC(=O)Nc1ccccc1C(=O)OCC(=O)c1ccc2c(c1)OCCO2 the results were STAT1 inh -36, STAT3 act 94, STAT3 blocker 3, APP 5'UTR act 70, STAT1 activator 132* and NF-kB expr up 0.84.
`CCC(C)(C)C1CCC(=NNc2nc3ccccc3[nH]2)CC1` (stereo unspecified) gave STAT1 inh -25, STAT3 act 113, STAT3 blocker -14, APP 5'UTR act 43, STAT1 activator 123 and NF-kB expr up 0.58.
Screening Cc1ccc(-c2cnn(-c3cccc([N+](=O)[O-])c3)c2N)cc1 returned STAT1 inh -47, STAT3 act 99, STAT3 blocker 12, APP 5'UTR act 96, STAT1 activator 142* and NF-kB expr up 2.9.
Screening COCCn1c(N)c(Sc2ccc([N+](=O)[O-])cc2)c(=O)[nH]c1=O returned STAT1 inh -10, STAT3 act 96, STAT3 blocker 9, APP 5'UTR act 9, STAT1 activator 107 and NF-kB expr up 0.95.
`COc1ccccc1C1CC(c2cccs2)=Nc2ccccc2S1` (stereo unspecified) gave STAT1 inh -13, STAT3 act 133*, STAT3 blocker -34, APP 5'UTR act 146*, STAT1 activator 112 and NF-kB expr up 1.8.
For OC1CCCCC1Sc1nc2ccccc2s1 (stereo unspecified) the results were STAT1 inh -33, STAT3 act 105, STAT3 blocker -2, APP 5'UTR act 10, STAT1 activator 130* and NF-kB expr up 2.1.
For CCOC(=O)Cn1nc(C)c(NC(=O)c2ccc(Cl)c([N+](=O)[O-])c2)c1C the results were STAT1 inh 9, STAT3 act 98, STAT3 blocker 6, APP 5'UTR act 4, STAT1 activator 91 and NF-kB expr up 1.1.
For COC(=O)c1c(C)[nH]c(C(=O)/C=C/c2ccccc2)c1C the results were STAT1 inh -45, STAT3 act 77, STAT3 blocker 29, APP 5'UTR act 121, STAT1 activator 140* and NF-kB expr up 1.6.
For CCc1ccc(NC(=O)c2cc(-c3ccc(OC)cc3)on2)cc1 the results were STAT1 inh -1, STAT3 act 96, STAT3 blocker 4, APP 5'UTR act 9, STAT1 activator 101 and NF-kB expr up 1.1.
`O=C1CCCc2nc3nc4ccccc4n3cc21` gave STAT1 inh 3, STAT3 act 99, STAT3 blocker 9, APP 5'UTR act 8, STAT1 activator 97 and NF-kB expr up 1.2.
Screening N#CCC(=O)Nc1ccc(C(=O)OCC(=O)c2ccc3c(c2)OCCO3)cc1 returned STAT1 inh -17, STAT3 act 84, STAT3 blocker 22, APP 5'UTR act 112, STAT1 activator 116 and NF-kB expr up 4.6*.
`CCCCN(C)CCC(=O)Nc1ccc(F)c(F)c1` gave STAT1 inh 1, STAT3 act 104, STAT3 blocker -4, APP 5'UTR act 10, STAT1 activator 99 and NF-kB expr up 1.2.
COC(=O)c1ccccc1NC(=O)CSCC(=O)Nc1ccc(F)cc1 was read as STAT1 inh -1, STAT3 act 90, STAT3 blocker 17, APP 5'UTR act 8, STAT1 activator 101 and NF-kB expr up 1.2.
For CCOC(=O)N1CCN(C(=O)c2ccc3c(=O)n(Cc4ccccc4)c(=S)[nH]c3c2)CC1 the results were STAT1 inh -6, STAT3 act 104, STAT3 blocker -1, APP 5'UTR act 0, STAT1 activator 106 and NF-kB expr up 0.9.
For CC1CCN(S(=O)(=O)c2cccc(C(=O)Nc3ccccc3)c2)CC1 the results were STAT1 inh -2, STAT3 act 110, STAT3 blocker -5, APP 5'UTR act 13, STAT1 activator 102 and NF-kB expr up 1.1.
Screening COc1ccc(N2CCN(S(=O)(=O)c3cc(C)ccc3OC)CC2)cc1 returned STAT1 inh 11, STAT3 act 103, STAT3 blocker 3, APP 5'UTR act -6 and STAT1 activator 90.
Screening O=C(Cn1cc(C(=O)C2CCCCC2)c2ccccc21)NCC1CCCO1 (stereo unspecified) returned STAT1 inh 3, STAT3 act 109, STAT3 blocker -12, APP 5'UTR act 17, STAT1 activator 97 and NF-kB expr up 1.1.
COc1cc(OC)c2c(O)c3c(c(-c4c5c(c(O)c6c(OC)cc(OC)cc46)CO[C@@H](C)[C@H]5O)c2c1)[C@H](O)[C@H](C)OC3 was read as STAT1 inh 3, APP 5'UTR act 2, STAT1 activator 96 and NF-kB expr up 1.1.
`COC(=O)c1ccccc1NC(=O)C1CC(c2ccccc2O)=NO1` (stereo unspecified) gave STAT1 inh 1, STAT3 act 99, STAT3 blocker 4, APP 5'UTR act 2, STAT1 activator 99 and NF-kB expr up 1.2.
`Cc1c(/C(O)=C2/C(=O)C(=O)N(Cc3cccnc3)C2c2cccs2)cnn1-c1ccccc1` (stereo unspecified) gave STAT1 inh -44, STAT3 act 79, STAT3 blocker 24, APP 5'UTR act 141*, STAT1 activator 141* and NF-kB expr up 0.5.
CC(=O)Nc1ccc(/C=N/Nc2nc3ccccc3[nH]2)cc1 was read as STAT1 inh -16, STAT3 act 102, STAT3 blocker -8, APP 5'UTR act 20, STAT1 activator 115 and NF-kB expr up 1.6.
Screening Cc1ccc(OCC(=O)Nc2cccc(-c3nnc(-c4ccccc4)o3)c2)c(C)c1 returned STAT1 inh -35, STAT3 act 90, STAT3 blocker 16, APP 5'UTR act -5, STAT1 activator 132* and NF-kB expr up 0.95.
Screening Cc1ccc(Nc2nc(N)nc(-c3oc4ccccc4c3C)n2)cc1 returned STAT1 inh -61, STAT3 act 154*, STAT3 blocker -54, APP 5'UTR act -92 and STAT1 activator 156*.
For c1ccc(Nc2ncnc3c2oc2ccccc23)cc1 the results were STAT1 inh -35, STAT3 act 102, STAT3 blocker 0, APP 5'UTR act 51, STAT1 activator 132* and NF-kB expr up 2.2.

Bioassay records from PubChem.
